Assay results gathered from unrelated publications.
Each line is one published result; the experiments were not run side by side.

CCNc1nc2c(c(N3CC(=O)Nc4cc(OC)ccc43)n1)CCC2 — half-life (female C57BL/6 mouse; plasma; intravenous; 4 mg/kg; single dose): 0.51 h
CCCc1c(C2CCCCN2CCN2CCOCC2)[nH]c2cc(OC(F)(F)F)ccc12 (stereo not drawn) — half-life (male mouse; plasma; oral; 30 mg/kg): 11 h
Cn1cnc2c(F)c(Nc3ccc(Br)cc3Cl)c(C(=O)NOCCO)cc21 — half-life (nude mouse; tumour; oral; 5 mg/kg; single dose, tumour-bearing): 2.9 h
Cc1ccc2cncc(N3CCc4c(cc(Cn5ccnc5)cc4-c4cn(C)nc4C(F)(F)F)C3=O)c2c1 — half-life (male CD-1 mouse; plasma; oral; 50 mg/kg): 2 h
CC(C)(C)c1ccc(O)c(CN(Cc2cc(C(C)(C)C)ccc2O)C2CCC(NC(N)=O)CC2)c1 (stereo not drawn) — half-life (male C57BL/6 mouse; brain; oral; 10 mg/kg; single dose): 7.36 h
CN1CCC[C@H](CN2c3ccccc3Sc3ccccc32)C1.O=C(O)CCC(=O)O — half-life (mouse; plasma; oral; 64 mg/kg; single dose): 3.36 h
COC(=O)C1=C(C)OC(C)=C(C(C)=O)C1c1ccc(Cl)c(C(F)(F)F)c1 (stereo not drawn) — half-life (C57BL/6 mouse; plasma; intravenous; 10 mg/kg): 0.25 h
Cc1cc(NC(=O)c2cccc3cc(-c4cccc5[nH]nc(N)c45)ccc23)ccc1F — half-life (male CD-1 mouse; brain; oral; 10 mg/kg): 2.06 h
CCc1cc(C(=O)NC)c2nccc(N3CCc4c(cc(Cn5ccnc5)cc4-c4cn(C)nc4C(F)(F)F)C3=O)c2c1 — half-life (male CD-1 mouse; plasma; oral; 50 mg/kg): 1.5 h
CNCCN(C)c1cc(C#N)cc(CCc2cc(C)cc(N)n2)c1 — half-life (male BALB/c mouse; plasma; intravenous; 2 mg/kg): 1.1 h
Oc1nc2nonc2cc1Nc1c(F)c(F)c(C(F)(F)F)c(F)c1F — half-life (male C57BL/6 mouse; plasma; oral; 10 mg/kg): > 15 h
COc1ccc([C@@]23Oc4cc(OC)cc(OC)c4[C@]2(O)[C@H](O)[C@H](C(=O)N(C)C)[C@H]3c2ccccc2)cc1 — half-life (mouse; plasma; intravenous; 5 mg/kg): 1.5 h
COc1nc(-c2cc(C)c(N[C@@H](C)c3ccc(F)cc3)nn2)ccc1-n1cnc(C)c1 — half-life (male CD-1 mouse; plasma; intravenous; 1 mg/kg; single dose): 2.93 h
CNC(=O)c1cc(OC)cc2c(N3CCc4c(cc(Cn5ccnc5)cc4-c4cn(C)nc4C(F)(F)F)C3=O)ccnc12 — half-life (male CD-1 mouse; plasma; oral; 50 mg/kg): 1.1 h
NC[C@@H]1O[C@H](O[C@H]2[C@@H](O)[C@H](O[C@@H]3[C@@H](O)[C@H](N)C[C@H](N)[C@H]3O[C@H]3O[C@H](CO)[C@@H](O)[C@H](O)[C@H]3N)O[C@@H]2CO)[C@H](N)[C@@H](O)[C@@H]1O — half-life (male BALB/c mouse; plasma; intravenous; 15 mg/kg): 2.6 h
CC=Cc1ccc(O)c(OC)c1 — half-life (mouse; brain; intranasal; 100 mg/kg): 0.294 h
Cc1nc(-c2cnc(NC(C)C)n(C)c2=O)ccc1Oc1ccnc(-c2cnn(C)c2)c1 — half-life (female mouse; plasma; oral; 7.5 mg/kg; single dose): 14 h
NCC1CCN(c2nc(-c3ccncc3)nc3sc4c(c23)CCCC4)CC1 — half-life (female CD-1 mouse; plasma; intravenous; 10 mg/kg): 2.8 h
Cc1ccc(NC(=O)c2ccc(CN3CCN(C)CC3)cc2)cc1Nc1nccc(-c2cncc(-c3oncc3C)c2)n1 — half-life (male C57BL/6 mouse; plasma; oral; 100 mg/kg/day): 2.6 h
CC(C)Oc1c(NC(=O)c2ccc(NC(=O)[C@H](CC(N)=O)NC(=O)c3ccc(NC(=O)c4ccc(C#N)cc4)cc3)cc2)ccc(C(=O)Nc2ccc(C(=O)O)cc2)c1O — half-life (male CD-1 mouse; plasma; intravenous; 5 mg/kg; single dose): 0.98 h
COc1cc2c(Nc3ccc(Cl)c(Cl)c3F)ncnc2cc1OC[C@@H]1C[C@@H]2CN(C)C[C@@H]2C1 — half-life (FVB mouse; plasma; oral; 70 mg/kg; single dose): 14 h
CC(C)c1cnn2c(NCc3ccccc3)cc(NC[C@H]3CCNC[C@@H]3O)nc12 — half-life (male CD-1 mouse; plasma; intravenous; 10 mg/kg): 1.9 h
COc1ccc2c3c1O[C@H]1C[C@@H](OC(=O)c4ccccc4)C=C[C@@]31CCN(C)C2 — half-life (mouse; blood; intravenous; 3 mg/kg): 0.48 h
OC[C@H]1O[C@@H](c2ccc(Cl)c(Cc3ccc(O[C@H]4CCOC4)cc3)c2)[C@H](O)[C@@H](O)[C@@H]1O — half-life (CD-1 mouse; plasma; intravenous; 5 mg/kg): 0.16 h
COC(=O)CN(CCCc1ccccc1)CC(=O)N[C@@H](Cc1c[nH]cn1)c1nc(C)no1 — half-life (male C57BL/6 mouse; plasma; intraperitoneal; 30 mg/kg): 0.1 h
COc1ccc2nccc(N3CCc4c(cc(Cn5ccnc5)cc4-c4cn(C)nc4C(F)(F)F)C3=O)c2c1 — half-life (male CD-1 mouse; plasma; intravenous; 3 mg/kg): 0.7 h
Cc1cc(Nc2ccc(S(F)(F)(F)(F)F)cc2)n2ccnc2n1 — half-life (male Swiss mouse; plasma; oral; 100 mg/kg; single dose): 5.8 h
CC[C@H](C)[C@@H]1NC(=O)[C@@](C)(NC(=O)[C@H](CCCNC(=N)N)NC(=O)[C@H](CC(C)C)NC(=O)[C@@H](NC(=O)[C@H](CCC(N)=O)NC(=O)[C@H](CC(C)C)NC(C)=O)[C@@H](C)O)CCCC=CCCC[C@@](C)(C(=O)N[C@@H](CC(C)C)C(=O)N[C@@H](Cc2ccc3ccccc3c2)C(N)=O)NC(=O)[C@H](CCCNC(=N)N)NC(=O)[C@H](CCC(N)=O)NC1=O — half-life (male BALB/c mouse; plasma; intravenous; 10 mg/kg): 2.17 h
COc1ccc(C(O)COc2ccc(-c3csc(-c4ccc(OCC(O)c5ccc(OC)c(OC)c5)cc4)n3)cc2)cc1OC (stereo not drawn) — half-life (C57BL/6 mouse; plasma; oral; 75 mg/kg): 4.1 h
CNC(=O)c1ccccc1Nc1cc(Nc2cc(C)c(C3CCN(CCCCCCNC(=O)COc4cccc5c4C(=O)N(C4CCC(=O)NC4=O)C5=O)CC3)cc2OC(C)C)ncc1C(F)(F)F (stereo not drawn) — half-life (male Swiss mouse; plasma; intraperitoneal; 10 mg/kg): 6.1 h
COc1cc(OC)c2nccc(N3CCc4c(cc(Cn5ccnc5)cc4-c4cn(C)nc4C(F)(F)F)C3=O)c2c1 — half-life (male CD-1 mouse; plasma; oral; 50 mg/kg): 0.7 h
CCOc1ccc(Cc2cc([C@@H]3O[C@H](CO)[C@@H](O)[C@H](O)[C@H]3O)ccc2Cl)cc1 — half-life (male C57BL/6 mouse; plasma; intravenous; 1 mg/kg): 3.4 h
Cc1noc(-c2ccc(CSCCC(=O)O)cc2)c1NC(=O)O[C@H](C)c1ccccc1Cl — half-life (mouse; plasma; intravenous; 5 mg/kg): 0.49 h
COc1ccc(NC(=O)N2CCCCN3[C@H](CN(C)S(C)(=O)=O)[C@H](c4ccc(C#Cc5ccccc5)cc4)[C@@H]3C2)cc1 — half-life (mouse; plasma; intravenous): 5 h
Cc1noc([C@H](Cc2c[nH]cn2)NC(=O)CN(CCCc2ccccc2)CC(=O)O)n1 — half-life (male C57BL/6 mouse; plasma; intraperitoneal; 30 mg/kg): 0.233 h
CNC(=O)c1cc(Oc2ccc(NC(=O)Nc3ccc(Cl)c(C(F)(F)F)c3)c(F)c2)ccn1 — half-life (male mouse; plasma; oral; 10 mg/kg; single dose): 14.9 h
COc1ccc(NC(=O)N2CCCCN3[C@H](CO)[C@H](c4ccc(C#Cc5ccccc5)cc4)[C@@H]3C2)cc1 — half-life (mouse; plasma; intravenous): 3 h
COc1nc(-c2cc(C)c(N[C@@H](C)c3cc(F)cc(F)c3)nn2)ccc1-n1cnc(C)c1 — half-life (male CD-1 mouse; plasma; oral; 5 mg/kg; single dose): 7.1 h
CCN1CCN(Cc2cc(NC(=O)c3ccc(C)c(-c4ccc5nc(NC(=O)C6CC6)cn5n4)c3)cc(C(F)(F)F)c2)CC1 — half-life (Swiss mouse; plasma; intravenous; 1 mg/kg): 3.7 h
O=C(Nc1ccc(C(F)(F)F)cc1F)N1CCC(Cc2cccc(Oc3ccc(C(F)(F)F)cn3)c2)CC1 — half-life (male Swiss mouse; blood; oral; 1 mg/kg): 6 h
CCc1cc(OC)c2nccc(N3CCc4c(cc(Cn5ccnc5)cc4-c4cn(C)nc4C(F)(F)F)C3=O)c2c1 — half-life (male CD-1 mouse; plasma; intravenous; 3 mg/kg): 0.9 h
CCc1ccc(Cc2cc([C@@H]3O[C@H](CO)[C@@H](O)[C@H](O)[C@H]3O)cc3c2CCC3)cc1 — half-life (male C57BL/6 mouse; plasma; oral; 3 mg/kg): 3.1 h
